Screens: PubChem BioAssay, The Scripps Research Institute Molecular Screening Center
Compounds with a hit are over-represented: about 3.1% of the library has one in this group of screens.
UHRF1 binding: UHRF1 methyl-DNA binding inhibition; 0.75% of 370,000 active; UHRF1 binding to methylated oligo, TR-FRET; inhibition, % at 4.4 µM; Q96T88; AID 687016;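 note: UHRF1 SRA domain binding a hemimethylated CpG hairpin DNA probe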
LEDGF integ inh: blocks HIV-1 LEDGF/p75-dependent DNA integration; AID 743269; 0.64% of 370,000 active; inhibition, % at 3.7 µM; TR-FRET IN-LEDGF/p75 DNA integration, Eu/Cy5;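 active = inhibition above the screen-wide mean plus 3 SD, cut at about 13% in these data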;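 note: signal is the Cy5 over europium emission ratio at 671 and 618 nm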
PRMT1 FP inh: blocks human protein arginine methyltransferase 1 | Q99873 | recombinant PRMT1, activity-based probe fluorescence polarization | inhibition, % at 2.79 µM | 1.3% of 370,000 active;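 active = inhibition above about 21% made by adding two undisclosed values, limit read from the data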
Target sequence (Q99873 whole entry, looked up): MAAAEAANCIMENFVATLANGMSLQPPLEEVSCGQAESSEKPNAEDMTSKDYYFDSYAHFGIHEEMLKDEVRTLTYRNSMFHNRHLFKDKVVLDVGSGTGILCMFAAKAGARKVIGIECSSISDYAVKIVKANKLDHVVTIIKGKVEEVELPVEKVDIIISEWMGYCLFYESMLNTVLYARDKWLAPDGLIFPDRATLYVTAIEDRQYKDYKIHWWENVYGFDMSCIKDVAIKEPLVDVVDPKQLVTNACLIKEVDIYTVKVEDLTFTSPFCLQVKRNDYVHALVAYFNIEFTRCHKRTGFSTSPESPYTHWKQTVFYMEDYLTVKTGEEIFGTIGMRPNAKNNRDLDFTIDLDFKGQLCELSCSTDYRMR
ABHD5-PLIN5 inh: ABHD5-PLIN5 protein interaction inhibition. Q00G26+Q8WTS1. Split G. princeps luciferase complementation, luminescence, 4 h. inhibition, % at 4 µM. 0.78% of 360,000 active. AID 602281;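 active = inhibition above the mean inhibition across every tested compound plus 3 SD, cut at about 22% in these data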
RBBP9 inhibitor: human RBBP9 hydrolase inhibition | O75884 | recombinant RBBP9, FP-Rh probe fluorescence polarization | inhibition, % at 7.94 µM | 0.2% of 220,000 active;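 active = inhibition above the campaign mean of all tested compounds plus 3 SD, cut at about 14% in these data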
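System: RBBP9 protein / Buffer or medium: Tris/NaCl buffer pH 8.0 with 0.1% Pluronic / Probe or stimulus: Serine-hydrolase probe FP-Rh, 375 nM pre-mixing / Dosing: 7.94 µM single dose, 0.794% DMSO / Times: enzyme-compound preincubation 30 min, then probe labeling 45 min, 25 °C / Technique: fluorescence polarization (mP), excitation 525 nm, emission 598 nm / Replication: singlicate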
MBD2 inh: MBD2-methylated oligo binding inhibition; inhibition, % at 4.4 µM; 0.31% of 370,000 active; TR-FRET, MBD2 binding to methylated oligonucleotide; Q9UBB5; in the data active = inhibition above about 13%
Target sequence (Q9UBB5 whole entry, looked up): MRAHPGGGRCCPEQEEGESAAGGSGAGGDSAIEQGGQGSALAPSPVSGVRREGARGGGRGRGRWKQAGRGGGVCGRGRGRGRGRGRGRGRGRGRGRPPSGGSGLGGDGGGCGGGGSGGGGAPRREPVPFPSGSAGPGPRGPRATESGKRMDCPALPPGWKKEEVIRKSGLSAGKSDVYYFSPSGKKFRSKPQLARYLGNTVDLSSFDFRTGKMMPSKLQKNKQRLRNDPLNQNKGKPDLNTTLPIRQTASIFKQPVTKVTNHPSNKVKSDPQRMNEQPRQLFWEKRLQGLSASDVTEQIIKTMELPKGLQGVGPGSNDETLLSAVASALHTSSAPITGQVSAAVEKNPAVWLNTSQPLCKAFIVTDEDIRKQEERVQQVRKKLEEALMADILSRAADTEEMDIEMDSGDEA
ABHD5-PLIN5 conf: ABHD5-PLIN5 interaction inhibition, confirmed | AID 651612 | shares compounds with ABHD5-PLIN5 inh | 67% of 2,200 active | biochemical ABHD5-PLIN5 interaction, luminescence | inhibition, % at 4 µM; in the data active = inhibition above about 23%
HNF4 counter: HNF4 split-luciferase signal hit, counter-screen. HNF4 dimerization, luminescence, biochemical. shares compounds with ABHD5-PLIN5 inh. 77% of 2,200 active. inhibition, % at 4 µM. AID 651674;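 active = mean inhibition across replicate wells exceeding the computed hit threshold, cut at about 13% in these data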;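 note: light from luciferase halves that rejoin when HNF4 fusion proteins dimerize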
PRMT1 confirm: confirmation of human PRMT1 inhibitors. recombinant His-PRMT1, activity-based probe fluorescence polarization. shares compounds with PRMT1 FP inh. 42% of 3,300 active. inhibition, % at 2.79 µM. AID 687036;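 active = mean inhibition across replicates above the hit cutoff derived for the earlier primary screen, cut at about 22% in these data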
UHRF1 ctr MBD2: inhibits human UHRF1 binding to methylated oligonucleotide, MBD2 counter-screen; inhibition, % at 4.4 µM; shares compounds with MBD2 inh; AID 720530; 25% of 1,000 active; TR-FRET;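 note: UHRF1 SRA domain binding a labeled hemimethylated CpG hairpin DNA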
MBD2 DBD conf: confirmation of human MBD2-DBD methylated oligonucleotide binding inhibitors; 26% of 1,000 active; TR-FRET MBD2-DBD binding to methylated oligonucleotide; inhibition, % at 4.4 µM; AID 720531; shares compounds with MBD2 inh; in the data active = inhibition above about 14%
IN multimer act: counter-screen for LEDGF/p75 integration inhibitors: HIV-1 integrase multimerization activators; shares compounds with LEDGF integ inh; activation, % at 7.7 µM; 17% of 2,000 active; AID 1053131; TR-FRET HIV-1 integrase multimerization, biochemical; in the data active = activation above about 8.9%
TR-FRET interf: TR-FRET optical interference, LEDGF/p75 integration counter-screen; shares compounds with LEDGF integ inh; TR-FRET optical interference counterscreen, HIV-1 IN multimerization; inhibition, % at 7.7 µM; 2,000 tested, under 10 active; AID 1053135;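 active = inhibition above the mean over all tested compounds plus 3 SD, which no compound reached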
LEDGF integ conf: confirmation of HIV-1 LEDGF/p75-dependent integration inhibitors. shares compounds with LEDGF integ inh. TR-FRET LEDGF/p75-dependent HIV-1 integration, biochemical. 36% of 2,000 active. inhibition, % at 3.7 µM; in the data active = inhibition above about 14%
Hits are given with their value. Cut-off read from the data, not from the text of the source, unless noted: active = inhibition above about 21%; inactive = the rest.

Results for Cn1c(=O)c(C(=O)c2ccccc2)c(O)c2ccccc21 ?
UHRF1 binding: inactive; LEDGF integ inh: inactive; PRMT1 FP inh: inactive; ABHD5-PLIN5 inh: inactive; MBD2 inh: inactive

How did O=C(NNC(=O)c1cccc2ccccc12)c1ccc(Cl)cc1 do in these assays?
UHRF1 binding: inactive; LEDGF integ inh: inactive; PRMT1 FP inh: inactive; ABHD5-PLIN5 inh: inactive; MBD2 inh: inactive

Results for COC(=O)c1ccc(NC(=O)CCc2nnc3ccc(NCc4ccco4)nn23)cc1 ?
UHRF1 binding: inactive; LEDGF integ inh: inactive; PRMT1 FP inh: inactive; ABHD5-PLIN5 inh: 57; MBD2 inh: 14; ABHD5-PLIN5 conf: inactive; HNF4 counter: 14; UHRF1 ctr MBD2: inactive; MBD2 DBD conf: inactive

What do the screens show for `Cn1cnc([N+](=O)[O-])c1S(=O)(=O)Oc1ccccc1`?
UHRF1 binding: inactive; LEDGF integ inh: inactive; PRMT1 FP inh: inactive; ABHD5-PLIN5 inh: 62; MBD2 inh: 14; ABHD5-PLIN5 conf: 75; HNF4 counter: 95; UHRF1 ctr MBD2: inactive; MBD2 DBD conf: inactive

What do the screens show for `O=c1c(-c2ccccc2)nc2ccccc2n1C(c1ccccn1)c1nc2ccccc2[nH]1` (stereo not drawn)?
UHRF1 binding: inactive; LEDGF integ inh: inactive; PRMT1 FP inh: inactive; ABHD5-PLIN5 inh: inactive; MBD2 inh: inactive

How did O=C(Nc1nc2ccccc2n1Cc1ccc(Cl)cc1)c1ccco1 do in these assays?
UHRF1 binding: inactive; LEDGF integ inh: inactive; PRMT1 FP inh: inactive; ABHD5-PLIN5 inh: inactive; RBBP9 inhibitor: inactive; MBD2 inh: inactive

How did O=C(C(=Cc1ccccc1)CN1CCCCC1)c1ccccc1 do in these assays?
UHRF1 binding: inactive; LEDGF integ inh: 19.5; PRMT1 FP inh: inactive; ABHD5-PLIN5 inh: 46.7; MBD2 inh: inactive; ABHD5-PLIN5 conf: 77.3; HNF4 counter: 65.1; IN multimer act: inactive; TR-FRET interf: inactive; LEDGF integ conf: inactive

What do the screens show for `COC(=O)C(CC(=O)c1ccc(Br)cc1)n1nc(C)cc1C` (stereo not drawn)?
UHRF1 binding: inactive; LEDGF integ inh: inactive; PRMT1 FP inh: 76.9; ABHD5-PLIN5 inh: 37.2; MBD2 inh: inactive; ABHD5-PLIN5 conf: inactive; HNF4 counter: 51.8; PRMT1 confirm: inactive

What do the screens show for `CCOC1=CC2=C(C(=O)C(Cl)=CC2=O)[C@@H]2CN(S(=O)(=O)c3ccc(C)cc3)[C@@H](c3ccccc3)[C@H]12`?
UHRF1 binding: inactive; LEDGF integ inh: 19; PRMT1 FP inh: 50; ABHD5-PLIN5 inh: 53; MBD2 inh: inactive; ABHD5-PLIN5 conf: 103; HNF4 counter: 58; PRMT1 confirm: 91; IN multimer act: inactive; TR-FRET interf: inactive; LEDGF integ conf: 26

Results for COc1ccc(OCc2nn3c(-c4ccccc4)nnc3s2)cc1 ?
UHRF1 binding: inactive; LEDGF integ inh: inactive; PRMT1 FP inh: inactive; MBD2 inh: inactive

What do the screens show for `CCOc1ccc(NC(=O)COC(=O)c2cc(S(=O)(=O)N3CCCC3)ccc2C)cc1`?
UHRF1 binding: inactive; LEDGF integ inh: inactive; PRMT1 FP inh: inactive; ABHD5-PLIN5 inh: inactive; MBD2 inh: inactive

What do the screens show for `CCOC(=O)COc1ccc2ccccc2c1/C=C/[N+](=O)[O-]`?
UHRF1 binding: inactive; LEDGF integ inh: inactive; PRMT1 FP inh: inactive; ABHD5-PLIN5 inh: inactive; RBBP9 inhibitor: inactive; MBD2 inh: inactive

Results for COC1=CC(=O)C(C2CC(=O)c3c(O)cc(O)cc3O2)=CC1=O (stereo not drawn) ?
UHRF1 binding: inactive; LEDGF integ inh: 46; PRMT1 FP inh: 48; ABHD5-PLIN5 inh: 29; MBD2 inh: inactive; ABHD5-PLIN5 conf: 82; HNF4 counter: 93; PRMT1 confirm: 89; IN multimer act: 46; TR-FRET interf: inactive; LEDGF integ conf: 24

What do the screens show for `O=C(CCc1ccccc1)N[C@H]1[C@H](OC(=O)c2ccco2)CCC[C@]12C(=O)N(Cc1ccccc1)c1ccccc12`?
UHRF1 binding: inactive; LEDGF integ inh: inactive; PRMT1 FP inh: inactive; MBD2 inh: inactive

Results for Cc1ccc(C(=O)Nc2nc(-c3ccco3)c(-c3ccco3)s2)o1 ?
UHRF1 binding: 88; LEDGF integ inh: 85; PRMT1 FP inh: 38; ABHD5-PLIN5 inh: 28; MBD2 inh: 40; ABHD5-PLIN5 conf: inactive; HNF4 counter: 17; PRMT1 confirm: 29; UHRF1 ctr MBD2: inactive; MBD2 DBD conf: inactive

Results for Cc1ccc(/C=C/C(=O)Nc2nc3ccccc3[nH]2)cc1 ?
UHRF1 binding: inactive; LEDGF integ inh: inactive; PRMT1 FP inh: inactive; ABHD5-PLIN5 inh: inactive; RBBP9 inhibitor: inactive; MBD2 inh: inactive

What do the screens show for `O=C1CCC[C@H]2[C@@H](Cc3ccccc3)[C@@H](O)CC[C@]23CCCN13`?
UHRF1 binding: inactive; LEDGF integ inh: inactive; PRMT1 FP inh: inactive; MBD2 inh: inactive

What do the screens show for `COc1cc(/C=C/C=C2/CC/C(=C/C=C/c3ccc(O)c(OC)c3)C2=O)ccc1O`?
UHRF1 binding: 57.6; LEDGF integ inh: 92.0; PRMT1 FP inh: 53.6; ABHD5-PLIN5 inh: 25.6; MBD2 inh: 31.2; ABHD5-PLIN5 conf: 62.4; HNF4 counter: 68.0; PRMT1 confirm: inactive; UHRF1 ctr MBD2: inactive; MBD2 DBD conf: inactive; IN multimer act: 26.0; TR-FRET interf: inactive; LEDGF integ conf: 54.4

What do the screens show for `COC(=O)COc1ccc(C2Nc3c(Cl)ccc(C(=O)O)c3C3C=CCC32)cc1` (stereo not drawn)?
UHRF1 binding: 46; LEDGF integ inh: 66; PRMT1 FP inh: 69; ABHD5-PLIN5 inh: 23; RBBP9 inhibitor: inactive; MBD2 inh: 18; ABHD5-PLIN5 conf: inactive; HNF4 counter: 28; PRMT1 confirm: 29; UHRF1 ctr MBD2: inactive; MBD2 DBD conf: inactive; IN multimer act: inactive; TR-FRET interf: inactive; LEDGF integ conf: 21
